Assay results from ChEMBL document CHEMBL4382248, “Optimization of a 1,3,4-oxadiazole series for inhibition of Ca2+/calmodulin-stimulated activity of adenylyl cyclases 1 and 8 for the treatment of chronic pain” (Eur J Med Chem, 2019).

Columns and labels:
Type in all cases: cell-based
[1] = Cytotoxicity against HEK293 cells expressing human AC1 at 30 uM preincubated for 30 mins followed by A23187 stimulation and measured after 1 hr by CellTiter-Glo luminescent cell viability assay relative to control; settings: HEK293 cells expressing human AC1, read-out: Activity
Outline: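 Cytotoxicity in HEK lines stably expressing AC1 or AC8: single 30 µM dose, 90 min incubation. Viability was read by luminescent ATP reporter as % of DMSO-treated (100%) and Triton-X-treated (0%) controls.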

[2] = target: Adenylate cyclase type 8 (Homo sapiens, UniProt P40145); assay: Inhibition of human AC8 expressed in HEK293 cells assessed as decrease in A23187-stimulated cAMP accumulation at 30 uM preincubated for 30 mins followed by A23187 stimulation and measured after 1 hr by fluorescence assay relative to control
Chain of Adenylate cyclase type 8 (P40145 whole entry): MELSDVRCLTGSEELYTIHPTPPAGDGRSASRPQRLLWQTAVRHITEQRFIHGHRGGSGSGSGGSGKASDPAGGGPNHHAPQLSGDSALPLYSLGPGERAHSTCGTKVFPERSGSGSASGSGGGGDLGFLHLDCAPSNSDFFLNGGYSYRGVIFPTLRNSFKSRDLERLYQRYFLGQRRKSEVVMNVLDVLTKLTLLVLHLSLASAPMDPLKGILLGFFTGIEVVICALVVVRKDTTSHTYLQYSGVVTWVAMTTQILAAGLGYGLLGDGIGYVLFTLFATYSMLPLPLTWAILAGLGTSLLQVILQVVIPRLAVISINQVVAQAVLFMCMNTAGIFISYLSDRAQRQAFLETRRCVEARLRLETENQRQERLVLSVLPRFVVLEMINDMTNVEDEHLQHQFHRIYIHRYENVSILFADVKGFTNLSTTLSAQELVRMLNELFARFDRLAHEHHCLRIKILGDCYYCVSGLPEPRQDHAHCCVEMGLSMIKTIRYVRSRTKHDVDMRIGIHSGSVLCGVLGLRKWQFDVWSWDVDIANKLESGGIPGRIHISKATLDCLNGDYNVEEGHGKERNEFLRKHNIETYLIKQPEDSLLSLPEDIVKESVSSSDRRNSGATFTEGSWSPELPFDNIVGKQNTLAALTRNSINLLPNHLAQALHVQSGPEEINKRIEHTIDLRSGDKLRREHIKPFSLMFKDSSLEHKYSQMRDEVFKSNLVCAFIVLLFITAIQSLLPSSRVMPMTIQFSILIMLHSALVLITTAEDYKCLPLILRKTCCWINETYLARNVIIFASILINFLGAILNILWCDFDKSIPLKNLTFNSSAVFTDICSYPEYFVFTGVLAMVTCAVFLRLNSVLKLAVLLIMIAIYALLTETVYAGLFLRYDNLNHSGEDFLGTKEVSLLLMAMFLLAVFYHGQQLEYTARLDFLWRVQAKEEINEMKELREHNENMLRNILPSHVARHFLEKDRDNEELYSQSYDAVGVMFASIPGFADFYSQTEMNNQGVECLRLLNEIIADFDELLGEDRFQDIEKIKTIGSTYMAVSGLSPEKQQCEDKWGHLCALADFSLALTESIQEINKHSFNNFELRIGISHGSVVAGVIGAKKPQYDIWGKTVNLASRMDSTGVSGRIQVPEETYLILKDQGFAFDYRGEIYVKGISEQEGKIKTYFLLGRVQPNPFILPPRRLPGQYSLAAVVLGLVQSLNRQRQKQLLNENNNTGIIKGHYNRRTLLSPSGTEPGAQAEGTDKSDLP
Outline: (§1)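 HEK cells stably expressing AC1 or AC8; Ca2+/calmodulin-stimulated cAMP accumulation measured. Dose-response curves began at 30 µM. […] Values are the mean and SEM of three independent experiments.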

[3] = species: Homo sapiens; assay: Selectivity ratio of IC50 for human AC8 expressed in HEK293 cells to IC50 for human AC1 expressed in HEK293 cells
[4] = target: Adenylate cyclase type 1 (Homo sapiens, UniProt Q08828); assay: Inhibition of human AC1 expressed in HEK293 cells assessed as decrease in A23187-stimulated cAMP accumulation preincubated for 30 mins followed by A23187 stimulation and measured after 1 hr by fluorescence assay; outline: as §1
Chain of Adenylate cyclase type 1 (Q08828 whole entry): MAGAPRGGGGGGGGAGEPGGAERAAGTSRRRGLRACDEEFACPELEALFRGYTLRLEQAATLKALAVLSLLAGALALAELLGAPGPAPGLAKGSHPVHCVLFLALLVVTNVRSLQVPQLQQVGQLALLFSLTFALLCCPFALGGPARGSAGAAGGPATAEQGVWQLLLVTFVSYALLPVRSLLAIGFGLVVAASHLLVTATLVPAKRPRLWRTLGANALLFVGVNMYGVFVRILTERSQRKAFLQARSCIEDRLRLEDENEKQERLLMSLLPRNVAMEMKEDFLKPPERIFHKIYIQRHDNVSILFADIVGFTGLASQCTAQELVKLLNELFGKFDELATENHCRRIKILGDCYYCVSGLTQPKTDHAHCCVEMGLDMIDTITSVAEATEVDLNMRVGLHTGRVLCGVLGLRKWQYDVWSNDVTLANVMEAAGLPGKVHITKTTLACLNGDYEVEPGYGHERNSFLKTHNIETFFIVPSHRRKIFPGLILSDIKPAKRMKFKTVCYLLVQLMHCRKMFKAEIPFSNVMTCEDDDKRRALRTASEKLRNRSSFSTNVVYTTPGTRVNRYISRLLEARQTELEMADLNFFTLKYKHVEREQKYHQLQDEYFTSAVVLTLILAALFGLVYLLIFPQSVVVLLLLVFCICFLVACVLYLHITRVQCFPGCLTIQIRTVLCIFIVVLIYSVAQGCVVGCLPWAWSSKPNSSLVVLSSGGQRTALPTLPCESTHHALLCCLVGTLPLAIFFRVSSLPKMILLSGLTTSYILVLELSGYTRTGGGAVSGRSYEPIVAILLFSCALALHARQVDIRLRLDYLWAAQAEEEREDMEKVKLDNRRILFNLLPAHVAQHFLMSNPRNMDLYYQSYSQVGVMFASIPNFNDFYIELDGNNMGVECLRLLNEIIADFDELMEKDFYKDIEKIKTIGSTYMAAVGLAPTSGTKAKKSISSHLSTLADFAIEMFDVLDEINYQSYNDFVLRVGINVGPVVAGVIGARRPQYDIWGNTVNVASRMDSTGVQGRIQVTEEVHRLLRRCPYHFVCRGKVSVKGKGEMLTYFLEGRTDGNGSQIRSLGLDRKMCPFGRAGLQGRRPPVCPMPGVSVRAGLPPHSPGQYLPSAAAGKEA

[5] = target: Adenylate cyclase type 5 (Homo sapiens) (UniProt O95622); assay: Inhibition of human AC5 expressed in HEK293 cells assessed as forskolin-stimulated cAMP accumulation at 30 uM preincubated for 30 mins followed by forskolin stimulation and measured after 1 hr by fluorescence assay relative to control; parameters: scale not given: the % may be the effect or the level left
Chain of Adenylate cyclase type 5 (Homo sapiens) (O95622 whole entry, looked up): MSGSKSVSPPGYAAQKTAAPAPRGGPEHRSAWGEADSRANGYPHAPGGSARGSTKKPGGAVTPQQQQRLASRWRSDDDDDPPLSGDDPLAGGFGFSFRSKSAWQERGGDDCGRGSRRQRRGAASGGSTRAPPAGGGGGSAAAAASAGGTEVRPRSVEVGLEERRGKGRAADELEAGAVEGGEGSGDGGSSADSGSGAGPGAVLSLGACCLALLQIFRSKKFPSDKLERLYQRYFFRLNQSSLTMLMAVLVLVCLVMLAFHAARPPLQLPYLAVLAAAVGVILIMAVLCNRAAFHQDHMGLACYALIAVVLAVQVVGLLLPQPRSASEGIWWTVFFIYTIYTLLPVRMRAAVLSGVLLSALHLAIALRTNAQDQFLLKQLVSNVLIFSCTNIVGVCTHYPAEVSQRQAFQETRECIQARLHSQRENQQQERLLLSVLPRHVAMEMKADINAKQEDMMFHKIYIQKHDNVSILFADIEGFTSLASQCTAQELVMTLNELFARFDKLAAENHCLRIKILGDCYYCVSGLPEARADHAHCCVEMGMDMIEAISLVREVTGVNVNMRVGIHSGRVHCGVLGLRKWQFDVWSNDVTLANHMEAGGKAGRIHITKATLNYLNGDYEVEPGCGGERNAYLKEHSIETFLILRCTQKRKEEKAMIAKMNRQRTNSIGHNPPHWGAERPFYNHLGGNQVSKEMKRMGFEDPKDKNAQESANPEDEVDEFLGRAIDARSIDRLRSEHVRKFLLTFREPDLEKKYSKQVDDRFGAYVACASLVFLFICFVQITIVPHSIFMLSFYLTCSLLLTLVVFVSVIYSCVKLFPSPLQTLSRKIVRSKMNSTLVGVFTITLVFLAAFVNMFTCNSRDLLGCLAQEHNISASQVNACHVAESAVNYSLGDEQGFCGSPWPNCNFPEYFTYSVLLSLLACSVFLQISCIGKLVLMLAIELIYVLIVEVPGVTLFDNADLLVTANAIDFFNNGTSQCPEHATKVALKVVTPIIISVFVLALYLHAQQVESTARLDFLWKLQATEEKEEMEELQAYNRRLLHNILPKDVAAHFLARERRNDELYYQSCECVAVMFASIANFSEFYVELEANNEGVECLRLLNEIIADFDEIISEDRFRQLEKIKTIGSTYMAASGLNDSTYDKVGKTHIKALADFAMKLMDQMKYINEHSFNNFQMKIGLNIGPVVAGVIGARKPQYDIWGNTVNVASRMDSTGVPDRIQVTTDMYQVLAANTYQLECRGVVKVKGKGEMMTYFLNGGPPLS
Outline: (§2)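 Group 2 AC2 (PKC-stimulated) or group 3 AC (forskolin-stimulated) cells were exposed to a single 30 µM dose (n = 3). cAMP activity was normalized to DMSO controls set as 100%.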

[6] = target: Adenylate cyclase type 2 (Homo sapiens) (UniProt Q08462); assay: Inhibition of human AC2 expressed in HEK293 cells assessed as PMA-stimulated cAMP accumulation at 30 uM preincubated for 30 mins followed by PMA stimulation and measured after 1 hr by fluorescence assay relative to control; parameters: scale not given: the % may be the effect or the level left; outline: as §2
Chain of Adenylate cyclase type 2 (Homo sapiens) (Q08462 whole entry): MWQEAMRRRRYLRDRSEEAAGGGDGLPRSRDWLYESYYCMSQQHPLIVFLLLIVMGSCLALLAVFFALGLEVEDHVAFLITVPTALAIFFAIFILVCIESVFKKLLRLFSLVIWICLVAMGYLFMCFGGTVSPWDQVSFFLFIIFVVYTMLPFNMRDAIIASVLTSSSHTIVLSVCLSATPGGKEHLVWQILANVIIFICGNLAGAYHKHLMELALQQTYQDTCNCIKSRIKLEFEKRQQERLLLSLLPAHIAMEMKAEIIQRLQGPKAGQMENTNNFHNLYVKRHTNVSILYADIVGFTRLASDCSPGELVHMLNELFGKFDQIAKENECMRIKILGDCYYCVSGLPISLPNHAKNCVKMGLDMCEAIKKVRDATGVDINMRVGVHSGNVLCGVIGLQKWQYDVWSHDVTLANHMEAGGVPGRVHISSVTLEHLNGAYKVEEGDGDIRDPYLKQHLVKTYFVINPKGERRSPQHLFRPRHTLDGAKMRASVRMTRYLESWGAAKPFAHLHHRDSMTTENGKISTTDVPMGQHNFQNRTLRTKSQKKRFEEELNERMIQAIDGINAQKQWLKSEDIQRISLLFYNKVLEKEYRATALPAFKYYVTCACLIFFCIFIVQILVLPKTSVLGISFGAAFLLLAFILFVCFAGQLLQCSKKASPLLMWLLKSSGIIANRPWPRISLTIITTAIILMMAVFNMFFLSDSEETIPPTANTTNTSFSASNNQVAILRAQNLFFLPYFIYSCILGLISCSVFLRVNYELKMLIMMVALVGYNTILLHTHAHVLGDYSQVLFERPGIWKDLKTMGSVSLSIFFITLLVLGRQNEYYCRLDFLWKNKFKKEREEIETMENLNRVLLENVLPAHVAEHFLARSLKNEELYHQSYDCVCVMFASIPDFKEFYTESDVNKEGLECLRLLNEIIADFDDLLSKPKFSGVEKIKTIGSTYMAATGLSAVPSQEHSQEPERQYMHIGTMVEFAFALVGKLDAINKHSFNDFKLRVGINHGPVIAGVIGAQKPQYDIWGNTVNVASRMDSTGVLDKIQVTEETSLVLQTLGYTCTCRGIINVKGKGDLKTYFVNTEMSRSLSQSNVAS

Row | inhibition [2] [%] | IC50 [4] [µM] | Activity [5] [%] | Activity [6] [%] | Compound | viability at 1 h, 30 µM [1] [%] | Ratio IC50 [3]
1 | 14 |  |  |  | O=C(Nc1nnc(-c2ccc(F)cc2)o1)c1ccc(F)cc1 | 100 | 
2 | 24 to 35 |  |  |  | CC(C)Oc1ccc(C(=O)Nc2nnc(-c3cccs3)o2)cc1 | 73 to 81 | 
3 | 39 |  |  |  | CC(C)Oc1ccc(C(=O)Nc2nnc(-c3ccc4c(c3)OCCO4)o2)cc1 | 160 | 
4 |  |  | 139 | 275 | Cc1ccc(C(=O)Nc2nnc(-c3ccc4c(c3)CCCC4)o2)cc1 | 107 to 123 | 0.79 to 7.4
5 |  |  | 159 | 198 | O=C(Nc1nnc(-c2ccc3c(c2)OCCO3)o1)c1ccc(Br)cc1 | 121 | 6.8
6 |  |  | 215 | 160 | O=C(Nc1nnc(-c2ccc3c(c2)CCCC3)o1)c1ccc(Br)cc1 | 113 to 115 | 2.23 to 4.5
7 | 31 |  | 170 | 341 | Cc1ccc(C(=O)Nc2nnc(-c3ccc(F)cc3)o2)cc1 | 104 | > 3.6
8 | 23 |  |  |  | COc1cccc(C(=O)Nc2nnc(-c3ccc(F)cc3)o2)c1 | 99 | 
9 | 38 | 16 |  |  | O=C(Nc1nnc(-c2ccc(F)cc2)o1)c1ccc(S(=O)(=O)N2CCCCC2)cc1 | 119 | 
10 | 43 | 5.4 |  |  | CC(C)Oc1ccc(C(=O)Nc2nnc(-c3ccccc3)o2)cc1 | 101 | > 5.5
11 | 32 |  |  |  | CCc1ccc(C(=O)Nc2nnc(-c3ccc(F)cc3)o2)cc1 | 95 | 
12 | 34 |  |  |  | COc1ccc(C(=O)Nc2nnc(-c3ccc4c(c3)CCCC4)o2)cc1 | 118 to 121 | > 4.7
13 | 42 |  |  |  | Cc1ccc(C(=O)Nc2nnc(-c3ccc(F)cc3)o2)cc1C | 95 | 
14 | 11 |  |  |  | O=C(Nc1nnc(-c2ccc(F)cc2)o1)c1ccc(Cl)cc1 | 84 | 
15 | 18 |  |  |  | COc1cccc(C(=O)Nc2nnc(-c3ccc4c(c3)OCCO4)o2)c1 | 103 | 
16 | 33 |  |  |  | O=C(Nc1nnc(-c2ccc(F)cc2)o1)c1ccc(Br)cc1 | 103 | 
17 | 20 | 13 |  |  | COc1ccc(C(=O)Nc2nnc(-c3ccc(F)cc3)o2)cc1 | 82 | 
18 | 10 |  |  |  | COc1ccc(C(=O)Nc2nnc(-c3cccs3)o2)cc1 | 97 | 
19 | 6 |  |  |  | COc1ccc(C(=O)Nc2nnc(C3CCCCC3)o2)cc1 | 82 | 

Continued, molecule first:

Row | Compound | inhibition [2] [%] | IC50 [4] [µM] | Activity [5] [%] | Activity [6] [%] | viability at 1 h, 30 µM [1] [%] | Ratio IC50 [3]
20 | CCc1ccc(C(=O)Nc2nnc(C3CCCCC3)o2)cc1 | 44 |  |  |  | 119 | 
21 | Cc1cc(C(=O)Nc2nnc(-c3ccc4c(c3)CCCC4)o2)cc(C(F)(F)F)c1 |  |  |  |  | 116 | 0.26
22 | O=C(Nc1nnc(-c2ccc(F)cc2)o1)c1ccc(-c2ccccc2)cc1 |  |  |  |  | 114 | 2.7
23 | CSc1cccc(C(=O)Nc2nnc(-c3ccc4c(c3)OCCO4)o2)c1 | 37 | 9.5 |  |  | 109 | 
24 | COc1cc(C(=O)Nc2nnc(-c3ccc4c(c3)CCCC4)o2)cc(C(F)(F)F)c1 |  |  |  |  | 121 | 1.1
25 | CSc1cccc(C(=O)Nc2nnc(-c3cccs3)o2)c1 | 34 |  |  |  | 110 | 
26 | CSc1cccc(C(=O)Nc2nnc(-c3ccc4c(c3)CCCC4)o2)c1 |  |  |  |  | 118 to 137 | 5.5 to 10
27 | CCc1ccc(C(=O)Nc2nnc(-c3ccc4c(c3)CCCC4)o2)cc1 |  |  |  |  | 114 | 1.7
28 | O=C(Nc1nnc(-c2ccc(F)cc2)o1)c1cccc(F)c1 | 35 | 11 |  |  | 104 | 
29 | O=C(Nc1nnc(-c2ccc3c(c2)OCCO3)o1)c1ccccc1 | 24 |  |  |  | 87 | > 1
30 | O=C(Nc1nnc(C2CCCCC2)o1)c1cccc(-c2ccccc2)c1 |  |  |  |  | 115 | 1
31 | O=C(Nc1nnc(-c2ccc3c(c2)OCCO3)o1)c1cccc(C(F)(F)F)c1 |  |  |  |  | 116 | 6.3
32 | COc1cccc(C(=O)Nc2nnc(-c3ccc4c(c3)CCCC4)o2)c1 |  |  |  |  | 111 to 124 | 0.83 to 8.1
33 | Cc1ccc(C(=O)Nc2nnc(C3CCCCC3)o2)cc1C(F)(F)F |  |  |  |  | 139 | 1.9
34 | Cc1ccc(C(=O)Nc2nnc(-c3ccc(F)cc3)o2)cc1C(F)(F)F |  |  |  |  | 133 | 1.9
35 | Cc1ccc(C(=O)Nc2nnc(C3CCCCC3)o2)cc1C |  |  |  |  | 112 | 5.4
36 | O=C(Nc1nnc(-c2cccs2)o1)c1ccc(Br)cc1 | 41 |  |  |  | 110 | 
37 | O=C(Nc1nnc(-c2ccc3c(c2)CCCC3)o1)c1cccc(F)c1 |  |  |  |  | 94 | 4.2
38 | O=C(Nc1nnc(-c2ccc3c(c2)CCCC3)o1)c1ccccc1 |  |  |  |  | 84 to 124 | 1.1 to 5.6

Row | Compound | inhibition [2] [%] | IC50 [4] [µM] | Activity [5] [%] | Activity [6] [%] | viability at 1 h, 30 µM [1] [%] | Ratio IC50 [3]
39 | O=C(Nc1nnc(-c2cccs2)o1)c1ccccc1 | 18 | 28 |  |  | 97 | 
40 | O=C(Nc1nnc(-c2ccc(F)cc2)o1)c1cccc(C(F)(F)F)c1 |  |  |  |  | 108 | 5.8
41 | Cc1cc(C(=O)Nc2nnc(C3CCCCC3)o2)cc(C(F)(F)F)c1 |  |  |  |  | 125 | 2.9
42 | CC(C)Oc1ccc(C(=O)Nc2nnc(C3CCCCC3)o2)cc1 | 35 |  |  |  | 99 | 
43 | Cc1ccc(C(=O)Nc2nnc(-c3ccc4c(c3)CCCC4)o2)cc1C(F)(F)F |  |  |  |  | 115 | 0.5
44 | O=C(Nc1nnc(C2CCCCC2)o1)c1ccc(F)cc1 | 7 | 13 |  |  | 95 | 
45 | CC(C)Oc1ccc(C(=O)Nc2nnc(-c3ccc4c(c3)CCCC4)o2)cc1 |  |  |  |  | 124 to 129 | 0.73 to 1.2
46 | O=C(Nc1nnc(C2CCCCC2)o1)c1cccc(F)c1 | 11 | 11 |  |  | 87 | 
47 | CSc1cccc(C(=O)Nc2nnc(C3CCCCC3)o2)c1 | 31 to 43 |  |  |  | 117 to 137 | > 4.5
48 | Cc1ccc(C(=O)Nc2nnc(-c3ccc4c(c3)OCCO4)o2)cc1C |  |  |  |  | 113 | 2.6
49 | O=C(Nc1nnc(-c2ccc(F)cc2)o1)c1ccccc1 | 8 |  |  |  | 87 | 
50 | Cc1ccc(C(=O)Nc2nnc(C3CCCCC3)o2)cc1 | 1 | 16 |  |  | 111 | 
51 | O=C(Nc1nnc(C2CCCCC2)o1)c1ccc(Cl)cc1 | 10 | 14 |  |  | 89 | 
52 | COc1cc(C(=O)Nc2nnc(C3CCCCC3)o2)cc(C(F)(F)F)c1 |  |  |  |  | 113 | 1.9
53 | O=C(Nc1nnc(C2CCCCC2)o1)c1cccc(C(F)(F)F)c1 |  |  |  |  | 102 | > 3.6
54 | O=C(Nc1nnc(C2CCCCC2)o1)c1ccc(Br)cc1 |  |  |  |  | 108 | 2.9
55 | O=C(Nc1nnc(C2CCCCC2)o1)c1ccccc1 | 2 | 25 |  |  | 87 | 
56 | O=C(Nc1nnc(-c2ccc3c(c2)CCCC3)o1)c1ccc(F)cc1 |  |  |  |  | 110 | 3.7
